Measurements published in paper PMC13170702 (Nuclear medicine and biology, 2025).

Assay: HPLC stability determination of final drug product
Assay type: physicochemical
Settings: ambient temperature, shielded container
How it was run: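 Final product was formulated at 44–463 MBq/mL in USP ethanol (1 mL)/0.5 mg ascorbic acid in 0.9 % sodium chloride, sterile filtered and sealed in a glass vial. It was held at ambient temperature in a shielded container and checked by HPLC after end-of-synthesis. Release QC covered HPLC radiochemical purity (≥90 %), pH 4.5–7.5, endotoxin, GC residual solvents, sterility and filter integrity.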

COC(=O)[C@@H](N)CC(=O)Nc1ccc2c(c1)Cc1cc([18F])ccc1-2 [[^18F]RP-115, methyl N^4-(7-[^18F]fluoro-9H-fluoren-2-yl)asparaginate]
expiration time after end-of-synthesis (EOS): 4 h
